Measured values: ChEMBL document CHEMBL2150914, “Synthesis and biological evaluation of N-arylbenzo[b]thieno[3,2-d]pyrimidin-4-amines and their pyrido and pyrazino analogues as Ser/Thr kinase inhibitors” (Eur J Med Chem, 2012)

Experiments:
[1] = molecular target: Cyclin-dependent kinase 5/CDK5 activator 1 (Homo sapiens, UniProt Q00535); assay: Inhibition of human recombinant GST-tagged CDK5/p25 expressed in Escherichia coli using histone H1 as substrate and [gamma32P]ATP after 30 mins by scintillation counting
Chain of Cyclin-dependent kinase 5/CDK5 activator 1 (Q00535 whole entry): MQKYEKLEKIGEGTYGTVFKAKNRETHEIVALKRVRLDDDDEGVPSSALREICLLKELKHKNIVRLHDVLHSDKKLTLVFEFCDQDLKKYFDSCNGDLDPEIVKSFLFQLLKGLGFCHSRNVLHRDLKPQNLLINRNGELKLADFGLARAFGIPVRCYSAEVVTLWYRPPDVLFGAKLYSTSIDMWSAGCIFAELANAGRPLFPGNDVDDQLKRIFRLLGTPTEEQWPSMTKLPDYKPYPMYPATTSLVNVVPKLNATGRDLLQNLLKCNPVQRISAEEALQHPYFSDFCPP
Chain of Cyclin-dependent kinase 5/CDK5 activator 1 (Q15078 whole entry, further chain): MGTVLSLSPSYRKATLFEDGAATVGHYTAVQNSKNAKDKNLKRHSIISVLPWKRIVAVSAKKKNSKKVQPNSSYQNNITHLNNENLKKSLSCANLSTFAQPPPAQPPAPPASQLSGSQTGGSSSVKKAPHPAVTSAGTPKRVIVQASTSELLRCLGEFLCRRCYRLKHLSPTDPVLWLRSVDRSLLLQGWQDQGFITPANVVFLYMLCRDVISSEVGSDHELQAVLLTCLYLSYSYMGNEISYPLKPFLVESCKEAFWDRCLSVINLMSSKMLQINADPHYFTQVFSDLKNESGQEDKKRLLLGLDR

[2] = molecular target: Glycogen synthase kinase-3 (Sus scrofa, UniProt B2LUN4+I6LNT8); assay: Inhibition of pig GSK3alpha/beta isolated from brain using YRRAAVPPSPSLSRHSSPHQpSEDEEE as substrate and [gamma32P]ATP after 30 mins by scintillation counting
How it was run: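 Assay run at 30 °C in one of two buffers: buffer A (Tris-HCl pH 7.5 with MgCl2, EGTA, DTT, heparin) or buffer B (Mops pH 7.2 with beta-glycerophosphate, EGTA, MgCl2, DTT, vanadate). Peptide substrate. Blank values subtracted and activity expressed as % of maximal, uninhibited activity. Controls with matching DMSO dilutions.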

[3] = Inhibition of pig CK1delta/epsilon isolated from brain using RRKHAAIGpSAYSITA as substrate and [gamma32P]ATP after 30 mins by scintillation counting; parameters: species or system Sus scrofa
[4] = molecular target: Dual specificity tyrosine-phosphorylation-regulated kinase 1A (Rattus norvegicus, UniProt Q63470); assay: Inhibition of rat recombinant GST-tagged DYRK1A expressed in Escherichia coli using KKISGRLSPIMTEQ as substrate and [gamma32P]ATP after 30 mins by scintillation counting
How it was run: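 Rat DYRK1A, expressed in E. coli as a GST fusion and purified on glutathione-agarose. Blanks subtracted. Activity given as % of uninhibited maximum. DMSO dilution controls.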

[5] = molecular target: Dual specificity protein kinase CLK1 (Homo sapiens, UniProt P49759); assay: Inhibition of human recombinant GST-tagged CLK1 expressed in Escherichia coli using GRSRSRSRSRSR as substrate and [gamma32P]ATP after 30 mins by scintillation counting
Chain of Dual specificity protein kinase CLK1 (P49759 whole entry): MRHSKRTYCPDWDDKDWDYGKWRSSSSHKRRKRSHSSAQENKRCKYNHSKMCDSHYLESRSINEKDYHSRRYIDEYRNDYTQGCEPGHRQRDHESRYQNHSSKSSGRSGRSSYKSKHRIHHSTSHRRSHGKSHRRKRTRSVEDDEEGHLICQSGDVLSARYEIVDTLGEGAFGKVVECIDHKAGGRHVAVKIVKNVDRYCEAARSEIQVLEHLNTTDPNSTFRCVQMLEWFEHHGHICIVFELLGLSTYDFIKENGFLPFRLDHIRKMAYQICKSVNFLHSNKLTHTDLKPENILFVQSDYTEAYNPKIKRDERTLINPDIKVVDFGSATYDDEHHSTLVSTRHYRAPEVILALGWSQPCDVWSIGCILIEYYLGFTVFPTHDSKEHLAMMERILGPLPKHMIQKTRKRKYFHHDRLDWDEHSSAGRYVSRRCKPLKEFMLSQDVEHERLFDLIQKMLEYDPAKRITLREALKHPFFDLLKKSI

Compound | IC50 [1] [µM] | IC50 [2] [µM] | IC50 [3] [µM] | IC50 [4] [µM] | IC50 [5] [µM]
Nc1ncnc2c1sc1ccccc12 | 5.2 | > 10 | 0.79 | 5.1 | 
c1ccc(Nc2ncnc3c2sc2ccccc23)cc1 | > 10 | > 10 | > 10 | > 10 | 
COc1ccc(Nc2ncnc3c2sc2ccccc23)cc1 | > 10 | > 10 | > 10 | > 10 | 
COc1ccc(Nc2ncnc3c2sc2ccccc23)cc1OC | > 10 | > 10 | > 10 | 3.7 | 
COc1cc(Nc2ncnc3c2sc2ccccc23)cc(OC)c1 | > 10 | > 10 | > 10 | > 10 | 
COc1cc(Nc2ncnc3c2sc2ccccc23)cc(OC)c1OC | > 10 | > 10 | > 10 | > 10 | 
c1ccc2c(c1)sc1c(Nc3ccc4c(c3)OCO4)ncnc12 | > 10 | > 10 | > 10 | > 10 | 
c1ccc2c(c1)sc1c(Nc3ccc4c(c3)OCCO4)ncnc12 | > 10 | > 10 | > 10 | > 10 | 
Fc1cc(Br)ccc1Nc1ncnc2c1sc1ccccc12 | > 10 | > 10 | > 10 | > 10 | 
O=[N+]([O-])c1cc(Nc2ncnc3c2sc2ccccc23)ccc1O | > 10 | > 10 | > 10 | > 10 | 
c1ccc(Nc2ncnc3c2sc2ncccc23)cc1 | > 10 | > 10 | 0.18 | > 10 | 4.5
COc1ccc(Nc2ncnc3c2sc2ncccc23)cc1 | > 10 | > 10 | 0.52 | > 10 | 3.3
COc1ccc(Nc2ncnc3c2sc2ncccc23)cc1OC | > 10 | > 10 | > 10 | 2.9 | 3.4
COc1cc(Nc2ncnc3c2sc2ncccc23)cc(OC)c1 | > 10 | > 10 | > 10 | > 10 | > 10
COc1cc(Nc2ncnc3c2sc2ncccc23)cc(OC)c1OC | > 10 | > 10 | > 10 | > 10 | > 10
c1cnc2sc3c(Nc4ccc5c(c4)OCO5)ncnc3c2c1 | > 10 | > 10 | 0.44 | > 10 | 2.2
c1cnc2sc3c(Nc4ccc5c(c4)OCCO5)ncnc3c2c1 | > 10 | > 10 | > 10 | > 10 | > 10
Fc1cc(Br)ccc1Nc1ncnc2c1sc1ncccc12 | > 10 | > 10 | 0.28 | 0.89 | 2.1
O=[N+]([O-])c1cc(Nc2ncnc3c2sc2ncccc23)ccc1O | > 10 | > 10 | > 10 | > 10 | > 10
Nc1ncnc2c1sc1cccnc12 | > 10 | > 10 | 1.8 | 6 | 5.2

Compound | IC50 [1] [µM] | IC50 [2] [µM] | IC50 [3] [µM] | IC50 [4] [µM] | IC50 [5] [µM]
c1ccc(Nc2ncnc3c2sc2cccnc23)cc1 | > 10 | > 10 | 1.6 | > 10 | > 10
COc1ccc(Nc2ncnc3c2sc2cccnc23)cc1 | > 10 | > 10 | > 10 | > 10 | > 10
COc1ccc(Nc2ncnc3c2sc2cccnc23)cc1OC | > 10 | > 10 | > 10 | 3.7 | > 10
COc1cc(Nc2ncnc3c2sc2cccnc23)cc(OC)c1 | > 10 | > 10 | > 10 | > 10 | > 10
COc1cc(Nc2ncnc3c2sc2cccnc23)cc(OC)c1OC | > 10 | > 10 | 4.1 | > 10 | > 10
c1cnc2c(c1)sc1c(Nc3ccc4c(c3)OCO4)ncnc12 | > 10 | > 10 | > 10 | > 10 | > 10
c1cnc2c(c1)sc1c(Nc3ccc4c(c3)OCCO4)ncnc12 | > 10 | > 10 | > 10 | > 10 | > 10
Fc1cc(Br)ccc1Nc1ncnc2c1sc1cccnc12 | > 10 | > 10 | 11 | 7.3 | > 10
O=[N+]([O-])c1cc(Nc2ncnc3c2sc2cccnc23)ccc1O | > 10 | > 10 | 0.12 | 5.8 | > 10
Nc1ncnc2c1sc1nccnc12 | > 10 | > 10 | 2.4 | > 10 | 
c1ccc(Nc2ncnc3c2sc2nccnc23)cc1 | > 10 | > 10 | 5 | > 10 | 
COc1ccc(Nc2ncnc3c2sc2nccnc23)cc1 | > 10 | > 10 | > 10 | > 10 | 
COc1ccc(Nc2ncnc3c2sc2nccnc23)cc1OC | > 10 | > 10 | > 10 | > 10 | 
COc1cc(Nc2ncnc3c2sc2nccnc23)cc(OC)c1 | > 10 | > 10 | 7.8 | > 10 | 
COc1cc(Nc2ncnc3c2sc2nccnc23)cc(OC)c1OC | > 10 | > 10 | > 10 | > 10 | 
c1cnc2c(n1)sc1c(Nc3ccc4c(c3)OCO4)ncnc12 | > 10 | > 10 | > 10 | > 10 | 
c1cnc2c(n1)sc1c(Nc3ccc4c(c3)OCCO4)ncnc12 | > 10 | > 10 | > 10 | > 10 | 
Fc1cc(Br)ccc1Nc1ncnc2c1sc1nccnc12 | > 10 | > 10 | > 10 | > 10 | 
O=[N+]([O-])c1cc(Nc2ncnc3c2sc2nccnc23)ccc1O | > 10 | > 10 | 1.4 | > 10 | 
Nc1ncnc2c1sc1ncccc12 | > 10 | > 10 | 0.031 | 2.8 | 0.68
